An excerpt weighted towards active compounds, which were near 3.8% of everything screened.
KCNK9 inh = human KCNK9 channel inhibition. Q9NPC2. HEK293 KCNK9, FluxOR thallium flux fluorescence; hits give low values. B-score at 10 µM. 310,000 compounds, 1.2% hits;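 active = ratio B-score over 3 SD below the library mean, with starting fluorescence within 5 SD of its mean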;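 note: negative B-score means less thallium flux so channel inhibition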
KCNQ1 block = blocks the human KCNQ1 potassium channel | P51787 | CHO-K1 KCNQ1, FluxOR thallium flux fluorescence; hits give high values | B-score at 10 µM | 310,000 compounds, 1.3% hits | AID 2642;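 active = compounds whose thallium flux B-score, printed positive for inhibition, exceeds three library SD while starting fluorescence stays within three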;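 note: channel opened by potassium depolarization with thallium stimulus after 20 min compound exposure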
hERG protect = shields human hERG channel from block by proarrhythmic agents; activation (rescue from dofetilide block), less the hit threshold, % at 10 µM; 310,000 compounds, 0.51% hits; CHO-hERG, FluxOR thallium flux, dofetilide IC70 present;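 active = activation above the mean of controls blocked by dofetilide plus 5 SD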;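 note: thallium influx through hERG after potassium depolarization seen as dye fluorescence rise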
Kir21 block = inhibitors of mouse Kir2.1 inward-rectifier potassium channel; P35561; HEK293-Kir2.1, FluxOR thallium flux fluorescence; hits give low values; B-score at 10 µM; 310,000 compounds, 0.85% hits; AID 1672;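 active = fluorescence ratio B-score at or below minus 3 SD of library scores, with starting-brightness B-score within 2 SD, cut at about -4.2 in these data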;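 note: channel flux triggered by added potassium and thallium sulfate stimulus; B-score of peak minus minimum fluorescence over baseline after thallium stimulus; more negative B-score means stronger Kir2.1 block with less thallium influx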
KCNQ1 pot = human KCNQ1 channel potentiation or activation; CHO-K1 KCNQ1, thallium flux FluxOR fluorescence; hits give high values; P51787; B-score at 10 µM; 310,000 compounds, 0.35% hits;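 active = fluorescence ratio B-score, a plate-corrected score, at least three library SD, with initial intensity B-score within 5 SD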
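Schedule – 37 °C overnight plating, 90-min dark dye load, 20-min compound pretreatment · System – stable KCNQ1 CHO-K1 line · Probe or stimulus – thallium- and potassium-containing depolarizing buffer · Measured by – kinetic FluxOR fluorescence, 10 s baseline plus 110 s post-stimulus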
KCNK3 inh = human KCNK3 channel inhibition, primary screen; O14649; 340,000 compounds, 0.84% hits; CHO-KCNK3 thallium flux, FluxOR fluorescence; hits give low values; B-score at 10 µM;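 active = B-score under library mean minus 4 SD, starting fluorescence ratio at most library mean plus 5 SD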;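 note: more negative B-score means stronger inhibition of thallium flux through KCNK3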
Target sequence (O14649 whole entry, looked up): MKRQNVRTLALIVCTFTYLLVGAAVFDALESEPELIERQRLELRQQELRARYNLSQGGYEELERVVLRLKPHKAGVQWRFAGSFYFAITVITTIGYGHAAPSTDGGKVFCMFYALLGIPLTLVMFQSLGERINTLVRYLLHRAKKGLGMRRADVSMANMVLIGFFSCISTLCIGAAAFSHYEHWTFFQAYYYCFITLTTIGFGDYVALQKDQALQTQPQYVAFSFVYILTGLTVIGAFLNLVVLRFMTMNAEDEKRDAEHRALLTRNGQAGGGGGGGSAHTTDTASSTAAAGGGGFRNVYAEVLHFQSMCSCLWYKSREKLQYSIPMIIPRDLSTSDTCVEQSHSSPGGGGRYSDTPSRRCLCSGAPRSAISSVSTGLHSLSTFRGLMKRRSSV
Active calls of the source: *; i = inactive; x = not tested or not shown.

SMILES	KCNK9 inh	KCNQ1 block	hERG protect	Kir21 block	KCNQ1 pot	KCNK3 inh
Cc1ccc(-c2nnc(N(C)C(=O)c3ccncc3)s2)cn1	i	i	-7	-0.03	i	i
CNc1nc(Nc2ccc(C(C)=O)cc2)nc(OC(C(F)(F)F)C(F)(F)F)n1	i	i	-6	0.64	i	i
COCCOc1ccc(C(F)(F)F)cc1NC(=O)CN1C(=O)NC2(CCCc3ccccc32)C1=O (stereo not drawn)	x	x	x	x	x	i
Cn1c(=O)c([N+](=O)[O-])c(Cl)c2ccccc21	i	9*	-30	-1.7	i	i
FC(F)(F)c1cc(-c2cccs2)nc2cc(-c3cccs3)nn12	i	6*	-1	0.81	i	i
COc1ccc(S(=O)(=O)N(Cc2ccccc2)c2ccccc2C(=O)Nc2ccccc2C(=O)NCc2ccco2)cc1	-6.9*	i	-4	-0.47	i	i
N/C(=N\OC(=O)c1ccco1)c1ccc(Cl)cc1	i	i	-11	0.69	i	i
Cc1ccc(C(C[N+](=O)[O-])c2c(C)[nH]n(-c3ccccc3)c2=O)cc1 (stereo not drawn)	i	i	-13	-12*	i	i
CC1Cn2c(nnc2C23CC4CC(CC(C4)C2)C3)S1 (stereo not drawn)	i	i	-3	-1.2	i	i
CCOC(=O)c1c(C(C)(C)C)oc2ccc(OCC#N)cc12	i	6*	-7	0.48	i	i
CC(C)c1ccc(NC(=S)Nc2ccc(OC(F)(F)F)cc2)cc1	i	10*	-9	-0.76	i	i
CCN(CC)c1ccc2nc3ccc(N)cc3[n+](-c3ccccc3)c2c1	x	x	x	x	x	-9.2*
O=C(NC(=S)NCCO)c1sc2ccccc2c1Cl	i	i	-7	0	i	i
N=c1n(CCO)c2ccccc2n1Cc1ccc(Cl)cc1	i	i	-13	-2.1	i	i
O=C(Oc1c(-c2ccccc2)c(=O)n2c3c(cccc13)CC2)c1cccc([N+](=O)[O-])c1	i	6*	-11	-0.64	i	i
CC1C/C(=N/Nc2nc3ccccc3[nH]2)CC(C)(C)C1 (stereo not drawn)	i	i	-7	1.1	i	i
CCOC(=O)c1c(C)[nH]c(N=Nc2ccc(C)cc2C)c1C	i	i	-2	0.79	i	i
CN(C)CCO[C@@H](c1ccc(Cl)cc1)c1ccccn1	i	i	-5	-1	i	i
C=CCNC(=S)NN(c1ccccc1)c1ccccc1	i	i	-15	-0.39	i	i
O=C(NNC(=O)c1cc(-c2cccnc2)nc2ccccc12)Nc1ccc(Cl)cc1	i	12*	-40	-0.85	i	i
COc1ccc2nc(SCCOC(=O)Nc3ccc(Cl)cc3)nc(C)c2c1	i	i	-13	-5.7*	i	i
COc1ccc(NS(=O)(=O)c2ccc3ccccc3c2)c2ncccc12	i	i	5.7*	-0.7	11*	i
CCOC(=O)CC(=O)CSc1ncnc2c1nnn2-c1ccc(OC)cc1	i	i	7.0*	0.69	i	i
CCN1CCN(Cc2c(C)[nH]c3ccc(C(=O)OC)cc3c2=O)CC1	i	i	5.6*	1.1	i	i
CN(C)c1ccc(/C=C/c2nc3ccccc3c(=O)n2CCO)cc1	i	6*	-18	-2.2	i	i
SMILES	KCNK9 inh	KCNQ1 block	hERG protect	Kir21 block	KCNQ1 pot	KCNK3 inh
CC(C)Oc1ccc(CNC(=O)CC(c2ccccc2)c2cc(Cl)ccc2O)cc1 (stereo not drawn)	-7.3*	7*	-13	0.16	i	i
Cc1cc(Cl)ccc1NC(=S)NCCC(c1ccccc1)c1ccccc1	i	11*	-13	0.07	i	i
CC(CN(C)Cc1ccccc1)OC(=O)c1ccccc1F (stereo not drawn)	i	i	-12	0.2	i	i
CCC(=O)N[C@@H]1CC(C(C)(C)NC(=O)CC)CC=C1C (stereo partly drawn)	i	i	-11	-0.03	i	i
O=C(NNC(=S)Nc1ccc(F)cc1)c1cccc([N+](=O)[O-])c1	i	i	-13	0.01	i	i
Cc1cc(C)cc(OCc2nnc(SCC(=O)NC3CC3)n2C)c1	i	i	-8	-1.8	i	i
CC(C)(Oc1ccc(Cl)cc1)C(=O)N/N=C/c1cn[nH]c1-c1ccccc1	-7.2*	i	-6	0.57	i	i
C=C(C)CC(NCc1ccco1)c1ccc(OC)cc1 (stereo not drawn)	i	i	-4	-5.4*	i	i
